These results are taken from paper PMC11951523 (Genome Biology, 2025).

For orientation: IC50 means the point on the concentration scale where inhibition reaches its midpoint. What is called Kd is a measure of binding affinity in units of concentration.

Data set [1] deals with T1, SauCas9 (Staphylococcus aureus, UniProt J7RUA5).
T1 sequence (J7RUA5 1-1053): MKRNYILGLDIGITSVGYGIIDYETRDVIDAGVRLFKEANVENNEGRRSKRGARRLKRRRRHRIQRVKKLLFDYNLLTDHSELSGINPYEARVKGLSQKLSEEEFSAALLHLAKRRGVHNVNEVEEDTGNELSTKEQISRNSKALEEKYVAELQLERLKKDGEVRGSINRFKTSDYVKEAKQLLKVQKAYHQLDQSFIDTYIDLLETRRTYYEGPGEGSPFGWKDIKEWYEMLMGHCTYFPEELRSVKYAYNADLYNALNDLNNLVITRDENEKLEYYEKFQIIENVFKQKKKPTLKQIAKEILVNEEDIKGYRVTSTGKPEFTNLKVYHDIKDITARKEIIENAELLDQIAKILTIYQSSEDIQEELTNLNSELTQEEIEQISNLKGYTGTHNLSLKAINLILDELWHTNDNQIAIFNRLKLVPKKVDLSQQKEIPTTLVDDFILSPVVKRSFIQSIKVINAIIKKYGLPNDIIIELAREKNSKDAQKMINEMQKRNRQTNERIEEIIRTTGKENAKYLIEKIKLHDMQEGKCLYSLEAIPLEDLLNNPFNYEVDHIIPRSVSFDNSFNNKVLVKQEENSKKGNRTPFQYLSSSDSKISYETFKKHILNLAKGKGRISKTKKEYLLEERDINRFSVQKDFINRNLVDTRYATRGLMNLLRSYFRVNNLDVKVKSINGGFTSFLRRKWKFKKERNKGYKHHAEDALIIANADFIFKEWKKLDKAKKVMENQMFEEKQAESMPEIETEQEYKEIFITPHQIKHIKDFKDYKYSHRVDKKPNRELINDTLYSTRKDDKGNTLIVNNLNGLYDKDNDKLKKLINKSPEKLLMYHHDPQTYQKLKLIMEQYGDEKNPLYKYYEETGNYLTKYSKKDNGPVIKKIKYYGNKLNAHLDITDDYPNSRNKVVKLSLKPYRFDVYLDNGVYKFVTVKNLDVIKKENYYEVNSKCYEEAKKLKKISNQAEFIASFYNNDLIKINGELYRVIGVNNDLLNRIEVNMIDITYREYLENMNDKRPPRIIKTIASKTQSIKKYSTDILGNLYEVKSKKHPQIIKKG
Description: In vitro purified enzyme activity assay for SauCas9. Format: biochemical. Particulars: Sau Cas9.

Data set [2] concerns SpyCas9. As to conditions: read-out: IC50 in the in vitro DNA cleavage assay; cited from earlier work.
In data set [3] the target is T2, SpyCas9 (Streptococcus pyogenes serotype M1, UniProt Q99ZW2). Description: biochemical. Particulars: Spy Cas9.
In data set [4] the test system is EcoRI or KpnI endonuclease. Description: EcoRI or KpnI endonuclease activity assay with 2.5 kb linear DNA. The class given is biochemical.
Another data set concerns LbaCas12a. Description: LbaCas12a activity assay. The class given is biochemical, Lachnospiraceae bacterium. As to conditions: for effect on the activity of LbaCas12a: complete inhibition refers to 50 μM or above.
A further data set has as its target FnoCas12a (Francisella tularensis subsp. novicida, UniProt A0Q7Q2). Format: biochemical.
Data set [5] concerns the target T2, SpyCas9. Description: Surface plasmon resonance assay. The class given is binding. A digest of the protocol:
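His-tagged SpyCas9, Ni–NTA purified and imidazole-eluted, amine-coupled to a CM5 chip at 100 μg/ml. Test compounds were diluted in 1× PBST to a series of concentrations and injected at 30 μl/min, with 120 s association and 120 s dissociation. Equilibrium KD was fitted from the response curves.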
In general terms: Surface plasmon resonance follows binding to a sensor surface in real time, without labels.

Data set [6] addresses T2, SpyCas9. Format: cell-based. As to conditions: read-out: IC50, cell-based assay; Spy Cas9; TIDE analysis, editing efficiency for COSMC or EMX1 loci in HEK293FT cells. A digest of the protocol: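 HEK293FT cells, ~2 × 10^5 per well, were seeded 1 day before transfection (Lipofectamine 3000) with 1 μg PX459-SpyCas9-sgCOSMC, -sgEMX1 or -sgControl. Test compound was added 0 or 6 h post-transfection, and cells were kept 24 h at 37 °C, then selected with 2.5 μg/ml puromycin for 36–48 h. Target loci were PCR-amplified, Sanger-sequenced and scored by TIDE.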

Data set [7] deals with SpyCas9-mediated genome editing of PCSK9. The data set can be described thus: SpyCas9-mediated anti-PCSK9 mouse model by hydrodynamic injection. Format: in vivo, BALB/c mice. A digest of the protocol:
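On days 1, 4 and 7, 90 μg PX459-SpyCas9-sgPCSK9 or -sgControl in 2 ml saline was injected hydrodynamically into the tail vein over 5–8 s. Orbital blood (~100 μl) was taken days 2, 5 and 8, and heparin plasma (20 μl) was assayed by PCSK9 ELISA.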

In the next data set the test system is E. coli MG1655. The data set can be described thus: Toxicity to bacteria in the two-plasmid-based bacterial survival assay. The class given is cell-based. Particulars: MG1655, bacterial survival assay. Put shortly:
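MG1655 pCas-competent cells were electroporated with pT-sgControl. Test compound was added to 700 μl LB immediately afterwards and incubated 1.5 h at 32 °C, then plated on LB agar with kanamycin and spectinomycin (100 μg/ml each). Colonies were counted after overnight incubation; biological replicates n = 3.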

Data set [8] has as its target T2, SpyCas9. Description: Two-plasmid-based bacterial survival assay. The class given is cell-based. As to conditions: read-out: IC50, bacteria-based assay, Spy Cas9, bacterial survival assay using pCas and pTarget-sgSSEA plasmids, E. coli MG1655. Put shortly: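 E. coli MG1655 competent cells carrying pCas (SpyCas9) electroporated with pTarget-sgSSEA, or the pT-sgControl plasmid as reference. Test compound added to the electroporated bacteria for 1.5 h at 32 °C, then plated on LB with kanamycin and spectinomycin and incubated overnight. Colonies counted and expressed as a percentage of the compound-treated sgControl strain at the same concentration (100%).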

Data set [9] deals with T1, SauCas9. Description: SauCas9-mediated genome editing of COSMC in HEK293FT cells, TIDE analysis. Format: cell-based. Particulars: read-out: IC50, cell-based assay; Sau Cas9; TIDE analysis, editing efficiency for COSMC in HEK293FT cells. A digest of the protocol:
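HEK293FT wt cells were co-transfected (Lipofectamine 3000) with 1 μg miniCMV-SaCas9 and 1 μg pGL3 carrying sgCOSMC-Sau or sgControl. Test compound was added right after transfection for 24 h, followed by 2.5 μg/ml puromycin selection. The COSMC locus was PCR-amplified (40 cycles), Sanger-sequenced, and editing efficiency was obtained by TIDE analysis.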

For a further data set, the target named is BE4 base editor (Streptococcus pyogenes, UniProt Q99ZW2, D10A). The data set can be described thus: BE4-mediated base editing of EMX1 in HEK293FT cells, EditR analysis. The class given is cell-based. As to conditions: read-out: IC50, cell-based assay; BE4 base editing efficiency for EMX1 loci, HEK293FT cells.
In data set [10] the target is T2, SpyCas9. Description: GFP-disruption assay in HEK293FT cells. Particulars: read-out: IC50, cell-based assay; Spy Cas9; GFP-disruption assay, PX459-SpyCas9 and pGL3-sgGFP plasmids, HEK293FT cells. Format: cell-based.
For data set [11] the following is noted: in humans; cited from earlier work.
The mark [12] stands for this setting: read-out: IC50, in vitro purified enzyme assay, linear substrates (87 bp oligonucleotide).
[13] abbreviates: read-out: IC50, in vitro purified enzyme assay, supercoil (circular) plasmid substrate.

Where two headings read alike, the source gives them in different places.

In the case of `Cc1ccc(S(=O)(=O)N2CC[C@@H]3[C@H](CO)Nc4ccc(-c5ccccc5F)cc4[C@@H]32)cc1` [BRD0539], the IC50 is 10 to 20 µM on SauCas9 [1] (setting [12]), ~50 µM at SauCas9 [1] (setting [13]) and 22 µM in the data set on SpyCas9 [2].
`CCCCC(CC)COC(=O)CC(C(=O)OCC(CC)CCCC)S(=O)(=O)O` (stereo not shown) [Docusate]: the half-inhibitory concentration (IC50) on SpyCas9 [3] (IC50, in vitro purified enzyme assay, linear substrates (87 bp oligonucleotide or 2.5 kb linear DNA)) fell in the range of 20 to 50 µM; against SpyCas9 [3] (IC50, in vitro purified enzyme assay, supercoil (circular) plasmid substrate pcDNA3.1/CT-GFP) it was 10 to 20 µM; against SauCas9 [1] (IC50, in vitro purified enzyme assay, linear substrates (87 bp oligonucleotide)), 12.5 to 25 µM; on SauCas9 [1] (IC50, in vitro purified enzyme assay, supercoil (circular) plasmid substrate) it was 25 to 50 µM. Also, the “selectivity for Cas9 over other endonucleases EcoRI and KpnI” value in data set [4] is given as ~ 5 folds. For the same molecule, the “selectivity of inhibition between SpyCas9 (Type II-A) and LbaCas12a (Type V)” value with LbaCas12a is “less than 5 folds”. The “effect on the activity of LbaCas12a” value in the data set with LbaCas12a is “completely inhibit”. Besides, on FnoCas12a, the “effect on the activity of FnoCas12a” value was “completely inhibit”. Besides, the “selectivity of inhibition between SpyCas9 (Type II-A) and FnoCas12a (Type V)” value on FnoCas12a is recorded as “less than 5 folds”. This molecule also displayed a Kd on SpyCas9 [5] of 12.8 to 56.4 µM.
On to `CN[C@H]1C(=O)N[C@@H]2Cc3ccc(cc3)Oc3cc4cc(c3O[C@@H]3O[C@H](C(=O)O)[C@@H](O)[C@H](O)[C@H]3NC(=O)CCCCCCCCC(C)C)Oc3ccc(cc3Cl)[C@@H](O)[C@@H]3NC(=O)[C@H](NC(=O)[C@@H]4NC(=O)[C@@H](NC2=O)c2cc(cc(O)c2Cl)Oc2cc1ccc2O)c1ccc(O)c(c1)-c1c(O[C@H]2O[C@H](CO)[C@@H](O)[C@H](O)[C@@H]2O)cc(O)cc1[C@@H](C(=O)NCCCN(C)C)NC3=O` [Dalbavancin], for which the IC50 on SpyCas9 [3] (read-out: IC50, in vitro purified enzyme assay, linear substrates (87 bp oligonucleotide or 2.5 kb linear DNA)) is ~5 µM; at SpyCas9 [3] (read-out: IC50, in vitro purified enzyme assay, supercoil (circular) plasmid substrate pcDNA3.1/CT-GFP), 10 to 20 µM; on SpyCas9 [6], ~10 µM; at SauCas9 [1] (setting [12]), ~25 µM; at SauCas9 [1] (setting [13]), 12.5 to 25 µM; at SpyCas9 [8] it was 12.5 to 25 µM. Also, the IC50 on SpyCas9 [8] (listed as dalbavancin) was ~12.5 µM; at SauCas9 [9], ~10 µM; on BE4 base editor it was 10 to 20 µM; at SpyCas9 [10] it was ~10 µM. In addition, the “effect on the basal level of PCSK9 in vehicle-treated (sgControl) mice” value in data set [7] (160 mg/kg) is reported as “did not interfere”. Moreover, in [7] (high doses of 80 or 160 mg/kg, 2nd or 3rd treatment cycle), the “preventive effect on loss of plasma PCSK9” value is “strong preventive effects”. Also, in [4], the “selectivity for Cas9 over other endonucleases EcoRI and KpnI” value is “more than 10 folds”. Also, the “toxicity to E. coli” value with E. coli MG1655 was “did not appear to be much toxic”. For the same molecule, in the data set on LbaCas12a, the “effect on the activity of LbaCas12a” value is “inactive to or weakly inhibited”. Besides, at FnoCas12a, the “effect on the activity of FnoCas12a” value is “inactive to or weakly inhibited”. The “elimination half-time (t1/2 value)” value in data set [11] was ~ 1 week. The “site of metabolism / elimination” value in data set [11] is reported as “largely eliminated in the kidney”.
